In ChEMBL document CHEMBL1138476 (J Med Chem, 2009):
≈ marks a conversion by molar mass, not a printed value. Calls of active or inactive are those of the source. The calls are words filed in the database; no cut-off is given here.

How the values were obtained:
Canis familiaris [1] = assay: Effect on respiratory function in spontaneously breathing mongrel dog assessed as change in tidal volume at 5 mg/kg after intravenous infusion for 30 mins (RVb= 6.1+/-5.6 %); type: functional, Canis lupus familiaris
Canis familiaris [2] = assay: Effect on respiratory function in spontaneously breathing mongrel dog assessed as change in heart rate at 5 mg/kg after intravenous infusion for 6 mins (RVb= -0.4+/-0.7 %); type: functional, Canis lupus familiaris
Rattus norvegicus [3] = assay: Anxiolytic activity in rat assessed as increase in time spent on open arm at 30 mg/kg, po by elevated plus-maze test; type: functional, organism-based; parameters: dose 30 mg/kg
Method in brief: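 Rat elevated plus maze: percent of test time spent in the open arms. Oral dosing in 0.25% Methocel 60 min before testing; n = 12 per dose, mean ± SEM. Analysed by ANOVA followed by Fisher's LSD comparisons against vehicle.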

[4] = AUC in Beagle dog at 1 mg/kg, po by cassette dosing; type: ADME, organism-based, Canis lupus familiaris; parameters: dose 1 mg/kg, route oral; conditions: plasma
[5] = Aqueous solubility at pH 7.4; type: physicochemical; conditions: aqueous medium
Method in brief: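 Solubility measured in water at pH 7.4.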

Canis familiaris [6] = assay: Effect on respiratory function in spontaneously breathing mongrel dog assessed as change in intrapleural pressure at 5 mg/kg after intravenous infusion for 60 mins (RVb= 18.5+/-19.9 %); type: functional, Canis lupus familiaris
Canis familiaris [7] = assay: Effect on respiratory function in spontaneously breathing mongrel dog assessed as change in tidal volume at 5 mg/kg after intravenous infusion for 15 mins (RVb= 2.2+/-4.3 %); type: functional, Canis lupus familiaris
[8] = Volume of distribution at steady state in rat at 1 mg/kg, iv and 5 mg/kg, po; type: ADME, organism-based; conditions: in vivo, read-out: Vdss
Method in brief: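 Rats (n = 3) dosed iv at 1 mg/kg in 10% DMAC, 70% propylene glycol and deionized water, and orally at 5 mg/kg in 0.5% methylcellulose.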

Canis familiaris [9] = assay: Effect on respiratory function in spontaneously breathing mongrel dog assessed as change in peak expiratory flow at 5 mg/kg after intravenous infusion for 6 mins (RVb= 3.6+/-3.7 %); type: functional, Canis lupus familiaris
[10] = Plasma concentration in spontaneously breathing dog at 5 mg/kg, iv after 60 mins; type: ADME, organism-based, Canis lupus familiaris; parameters: dose 5 mg/kg, route intravenous
Method in brief: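 Spontaneously breathing, barbiturate-anesthetized mongrel dogs (n = 4) infused iv at 5.0 mg/kg over 6 min. Total pooled plasma concentrations taken at 6, 15, 30 and 60 min.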

Canis familiaris [11] = assay: Effect on respiratory function in spontaneously breathing mongrel dog assessed as change in respiration rate at 5 mg/kg after intravenous infusion for 6 mins (RVb= -8.3+/-8.3 %); type: functional, Canis lupus familiaris
Canis familiaris [12] = assay: Cardiovascular activity in mechanically ventilated mongrel dog at assessed as increase in contractility at 3 mg/kg to 5 mg/kg, iv by dose escalation study
Canis familiaris [13] = assay: Effect on respiratory function in spontaneously breathing mongrel dog assessed as change in peak expiratory flow at 5 mg/kg after intravenous infusion for 30 mins (RVb= -3.3+/-6.4 %); type: functional, Canis lupus familiaris
Rattus norvegicus [14] = assay: Ex vivo receptor occupancy of CRF receptor in rat brain at 3 mg/kg, po by [125I]sauvagine binding and autoradiography relative to control; type: functional
Method in brief: (§1)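 Rats were given 0.3, 1, 3, 10 or 30 mg/kg po in 0.25% Methocel 60 min before sacrifice. Brains were removed, sectioned and frozen at −80 °C. Ex vivo CRF receptor binding gave occupancy relative to vehicle-treated rats, reported as mean ± SEM.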

Canis familiaris [15] = assay: Effect on respiratory function in spontaneously breathing mongrel dog assessed as change in pulmonary compliance at 5 mg/kg after intravenous infusion for 30 mins (RVb= -2.8+/-4.0 %); type: functional, Canis lupus familiaris
Rattus norvegicus [16] = assay: Effect on acute renal function in rat assessed as change in urine pH per 100 gm body weight at 30 mg/kg, po (RVb= 7.74+/-0.07 mg/dl); type: functional
[17] = Lipophilicity log P of the compound; type: physicochemical; conditions: octanol/water
Rattus norvegicus [18] = assay: Ex vivo receptor occupancy of CRF receptor in rat brain at 1 mg/kg, po by [125I]sauvagine binding and autoradiography relative to control; type: functional; method in brief: as §1
[19] = Plasma concentration in dog at 3 mg/kg after […]; type: ADME, organism-based, Canis lupus familiaris; parameters: dose 3 mg/kg, route intravenous; conditions: iv
Canis familiaris [20] = assay: Effect on respiratory function in spontaneously breathing mongrel dog assessed as change in pulmonary compliance at 5 mg/kg after intravenous infusion for 6 mins (RVb= 6.0+/-4.2 %); type: functional, Canis lupus familiaris
Rattus norvegicus [21] = assay: Effect on acute renal function in rat assessed as change in urine creatinine level per 100 gm body weight at 30 mg/kg, po (RVb= 16.2+/-3.3 mg/dl); type: functional
[22] = Elimination half life in chimpanzee at 0.5 mg/kg, iv; type: ADME, organism-based, Pan troglodytes; parameters: dose 0.5 mg/kg, route intravenous; conditions: in vivo, read-out: beta t1/2 (converted)
Method in brief: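 One chimpanzee received 0.5 mg/kg iv over 10 min (0.2 mL/kg) in 10% DMAC, 70% propylene glycol and deionized water. Blood was drawn into EDTA predose and at 6, 15, 30 min and 2, 4, 6, 9, 12, 24, 36, 48, 72 and 96 h.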

[23] = Elimination half life in chimpanzee at 1 mg/kg, po; type: ADME, organism-based, Pan troglodytes; parameters: dose 1 mg/kg, route oral; conditions: in vivo, read-out: beta t1/2 (converted)
Method in brief: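 Two alert chimpanzees were given 1 mg/kg po as a 1 mg/mL suspension in 50:50 (v/v) 0.5% methylcellulose and Tang orange juice containing 1% Tween-80. EDTA blood was taken predose and at 2–96 h. Bioavailability was calculated against a 0.5 mg/kg iv dose given to one animal.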

Rattus norvegicus [24] = assay: Ex vivo receptor occupancy of CRF receptor in rat brain at 10 mg/kg, po by [125I]sauvagine binding and autoradiography relative to control; type: functional; method in brief: as §1
Canis familiaris [25] = assay: Effect on respiratory function in spontaneously breathing mongrel dog assessed as change in minute volume at 5 mg/kg after intravenous infusion for 30 mins (RVb= 1.0+/-9.7 %); type: functional, Canis lupus familiaris
[26] = AUC (0 to infinity) in chimpanzee at 0.5 mg/kg, iv; type: ADME, organism-based, Pan troglodytes; parameters: time infinity, dose 0.5 mg/kg, route intravenous; conditions: plasma
Method in brief: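 Chimpanzee PK. Oral: 1 mg/kg in two alert animals, given as a 1 mg/mL suspension in 50–50 (v/v) 0.5% methylcellulose/Tang orange juice with 1% Tween-80. IV: 0.5 mg/kg in one animal in 10% DMAC, 70% propylene glycol and deionized water, infused over 10 min (0.2 mL/kg). EDTA blood was taken predose and at 2–96 h; iv sampling added 6, 15 and 30 min.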

Canis familiaris [27] = assay: Cardiovascular activity in dog assessed as increase in mean […] pressure at 3 mg to 5 mg/kg, iv by dose escalation study; type: functional, Canis lupus familiaris
Method in brief: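 Anesthetized mongrel dogs on sodium pentobarbital, mechanically ventilated, with left ventricular and arterial pressure transducers and ECG. Four dogs received 6 min iv infusions at escalating 0.3, 1, 3 and 5 mg/kg, 30 min apart; four control dogs received vehicle on the same schedule. Mean arterial pressure and dP/dt were recorded; plasma was sampled after each infusion.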

[28] = Plasma concentration in rat at 30 mg/kg, po after 5 hrs; type: ADME, organism-based; parameters: dose 30 mg/kg, route oral
Method in brief: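 Rats (n = 9, renal function study) given 30 mg/kg po; plasma levels measured in a separate cohort dosed the same way, sampled at 1 and 5 h after dosing.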

Canis familiaris [29] = assay: Effect on respiratory function in spontaneously breathing mongrel dog assessed as change in intrapleural pressure at 5 mg/kg after intravenous infusion for 6 mins (RVb= -21.2+/-26.5 %); type: functional, Canis lupus familiaris

AUC [4]: 2.02 µM·h
solubility [5]: 16 µg/mL (≈ 47 µM)
Vd [8]: 14.9 L/kg
concentration at 1 h [10]: 229 nM
logP [17]: 4.32
concentration at 0.5 h [19]: 1290 nM
half-life [22]: 30 h
half-life [23]: 26 h
AUC(0-inf) [26]: 11.9 µM·h
concentration at 5 h [28]: 4950 nM
Structure (SMILES): CC[C@@H](C)Nc1nc(C)nc2c(-c3ccc(OC)nc3C)c(C)nn12 [PEXACERFONT]
Activity (Canis familiaris [1]): -15.2%
Activity (Canis familiaris [2]): -0.3%
Activity (Rattus norvegicus [3]): Active
Activity (Canis familiaris [6]): 0.7%
Activity (Canis familiaris [7]): 4.3%
Activity (Canis familiaris [9]): -12.5%
Activity (Canis familiaris [11]): 37.5%
Activity (Canis familiaris [12]): 200 mmHg/s
Activity (Canis familiaris [13]): -10.7%
Activity (Rattus norvegicus [14]): 59%
Activity (Canis familiaris [15]): -22.3%
Activity (Rattus norvegicus [16]): 7.74
Activity (Rattus norvegicus [18]): 26%
Activity (Canis familiaris [20]): -2.5%
Activity (Rattus norvegicus [21]): 8 mg/dL
Activity (Rattus norvegicus [24]): 69%
Activity (Canis familiaris [25]): -30.8%
Activity (Canis familiaris [27]): 10 mmHg
Activity (Canis familiaris [29]): 3.3%
